Source: PubChem BioAssay
Calls of active or inactive are those of the source.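 Rule for the calls, unless noted: active = viability at or below 10% of carrier control in both of two separate runs; inconclusive = viability at or below 10% in only one of the two runs; inactive = the rest.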

Legend:
[1] = Her2 expression decrease, cell viability multiplex – SKBR3 breast tumor cells, AlphaScreen, ATP viability, primary screen (AID 461;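 active = Her2 level under about 52% in both replicate screens, with viability over 70% of control, limit read from the data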;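 for Her2 level: lower value means less Her2 protein in the cells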;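 for viability: percent of carrier control wells set as 100% viability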); conditions: SKBR3 Her2 protein level, 18-24 h, measured here: SKBR3 viability, ATP luminescence, at 10 µM
[2] = target: Receptor tyrosine-protein kinase erbB-2 (Homo sapiens) (UniProt P04626); test: as above; conditions: 18-24 h, at 10 µM, stronger effect = lower value
[3] = reduced viability of SK-BR-3 breast cancer cells – cell-based, 24 h, human, pilot screen (AID 572); conditions: SK-BR-3 viability, CellTiter-Glo luminescence, at 10 µM, stronger effect = lower value;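 note: compound exposure lasted between 18 and 24 h rather than exactly 24 h; 100% = carrier-treated control wells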
[4] = HUVEC growth inhibition – cell-based, human, primary screen (AID 575;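 active = viability at or below 30% in both replicate assays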;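 note: 100% = median of untreated cell wells with 0.1% DMSO on each plate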); conditions: HUVEC proliferation, CellTiter-Glo luminescence, 72 h; at 10 µM; stronger effect = lower value
Outline: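 Test system: HUVEC primary cells. Quantity: 1250 endothelial cells in each well. Dosing: single-point 10 µM, DMSO 0.1% final. Incubation: 72 h treatment at 37 °C. Measured by: CTG luminescence. Control set: DMSO cell controls and MePR drug controls. Plate: collagen-coated 384-well format.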

[5] = H69AR cell proliferation blockers – human, duplicate replicates, primary screen (AID 580;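 active = viability at or under a set limit in both replicates, limit being median viability minus 3 SD, cut at about 48% in these data, passing the limit was not always enough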;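 note: 100% = mean luminescence of untreated wells and 0% = no signal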); conditions: H69AR lung tumor cells viability, ATP luminescence, 72 h; at 10 µM; stronger effect = lower value
[6] = MRP1 drug-resistance reversers in H69AR cells – cell-based, doxorubicin co-treatment, pilot screen (AID 601;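 active = viability loss from added drug above about 55%, and viability with drug at most 40%, in both replicates, limit read from the data, passing the limit was not always enough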); conditions: CellTiter-Glo, 72 h, at 10 µM; for differential viability (reversal): stronger effect = higher value
[7] = yeast transport mutant growth inhibition pilot in 384-well plates, post-Golgi transport modulator project (AID 636; in the data active = inhibition above about 31%); conditions: absorbance 615 nm, about 18 h, stronger effect = higher value
[8] = growth suppression of yeast trafficking mutant, preliminary HTS, modulators of trafficking downstream of Golgi apparatus project, 1536-format plate, OD 615 nm (AID 637; in the data active = inhibition above about 30%); conditions: yeast transport mutant growth, absorbance 615 nm, 18 h; stronger effect = higher value
[9] = H69AR cells + 2 uM doxorubicin, measured here: viability with 2 uM doxorubicin, stronger effect = lower value
[10] = H69AR cells, compound alone cytotoxicity

Receptor tyrosine-protein kinase erbB-2 (Homo sapiens), sequence (P04626 whole entry, looked up): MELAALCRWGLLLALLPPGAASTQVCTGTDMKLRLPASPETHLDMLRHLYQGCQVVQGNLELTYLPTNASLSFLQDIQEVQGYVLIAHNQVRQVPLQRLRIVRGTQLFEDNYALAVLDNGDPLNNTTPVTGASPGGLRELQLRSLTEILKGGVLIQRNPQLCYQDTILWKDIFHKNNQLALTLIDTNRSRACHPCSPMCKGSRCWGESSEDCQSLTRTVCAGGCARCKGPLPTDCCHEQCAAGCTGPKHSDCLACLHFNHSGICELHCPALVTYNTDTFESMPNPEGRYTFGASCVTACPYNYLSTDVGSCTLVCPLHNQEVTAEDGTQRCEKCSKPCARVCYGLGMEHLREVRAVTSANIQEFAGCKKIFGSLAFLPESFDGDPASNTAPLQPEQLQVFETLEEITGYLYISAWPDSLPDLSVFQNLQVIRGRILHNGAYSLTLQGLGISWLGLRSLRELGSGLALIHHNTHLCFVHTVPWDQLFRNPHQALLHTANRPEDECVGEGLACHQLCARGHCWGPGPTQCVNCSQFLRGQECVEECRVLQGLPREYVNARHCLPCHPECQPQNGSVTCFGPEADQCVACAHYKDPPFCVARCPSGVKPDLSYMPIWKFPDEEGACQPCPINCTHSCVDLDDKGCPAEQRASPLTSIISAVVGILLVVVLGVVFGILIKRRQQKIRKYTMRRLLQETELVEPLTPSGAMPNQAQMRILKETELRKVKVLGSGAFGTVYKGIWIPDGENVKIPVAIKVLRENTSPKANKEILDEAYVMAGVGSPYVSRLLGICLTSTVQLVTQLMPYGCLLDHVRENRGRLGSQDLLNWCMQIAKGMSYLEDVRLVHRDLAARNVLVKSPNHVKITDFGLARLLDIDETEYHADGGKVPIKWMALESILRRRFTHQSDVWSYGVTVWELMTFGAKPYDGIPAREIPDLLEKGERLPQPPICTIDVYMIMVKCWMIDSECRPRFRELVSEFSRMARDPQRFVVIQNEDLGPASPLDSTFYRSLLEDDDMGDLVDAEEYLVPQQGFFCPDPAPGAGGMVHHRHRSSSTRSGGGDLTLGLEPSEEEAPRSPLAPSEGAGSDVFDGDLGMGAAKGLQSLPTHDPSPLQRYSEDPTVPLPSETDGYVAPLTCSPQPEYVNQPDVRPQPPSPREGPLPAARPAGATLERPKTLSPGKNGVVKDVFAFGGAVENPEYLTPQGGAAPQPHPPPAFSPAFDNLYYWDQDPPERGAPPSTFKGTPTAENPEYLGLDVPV

Question: What does the source list for `O=C(CN1CCN(c2cccc(Cl)c2)CC1)N1CCCC1`?
Answer: viability [1]: 105%; Her2 level [2]: 102% (inactive); viability [3]: 105% (inactive); viability [4]: 110% (inactive); viability [5]: 78.8% (inactive); differential viability (reversal) ([6]; H69AR cells + 2 uM doxorubicin): -2.74% (inactive); viability [6, 9]: 81.5%; viability [6, 10]: 78.8%; inhibition [7]: -6.75% (inactive); inhibition [8]: -7.46% (inactive)

Question: With `Cc1ccc2cc(CN(Cc3ccc4c(c3)OCO4)Cc3nnnn3Cc3ccco3)c(=O)[nH]c2c1C` as the compound, how does the viability [1] read?
Answer: 98.5%

Question: And the Her2 level [2]?
Answer: 97% (inactive)

Question: What about the viability [3] of the same compound?
Answer: 98.5% (inactive)

Question: And the viability [4]?
Answer: 85.1% (inactive)

Question: And the viability [5]?
Answer: 79.6% (inactive)

Question: What about the differential viability (reversal) ([6]; H69AR cells + 2 uM doxorubicin) of the same compound?
Answer: 13.3% (inactive)

Question: What about the viability [6, 9] of the same compound?
Answer: 66.4%

Question: What about the viability [6, 10] of the same compound?
Answer: 79.6%

Question: And the inhibition [7]?
Answer: -1.33% (inactive)

Question: What about the inhibition [8] of the same compound?
Answer: -3.17% (inactive)

Question: For `COC(=O)[C@@H](N)Cc1ccc(O)cc1`, which viability [1] is on record?
Answer: 106%

Question: What about the Her2 level [2] of the same compound?
Answer: 108% (inactive)

Question: What about the viability [3] of the same compound?
Answer: 106% (inactive)

Question: What about the viability [4] of the same compound?
Answer: 82.9% (inactive)

Question: What about the viability [5] of the same compound?
Answer: 109% (inactive)

Question: What about the differential viability (reversal) ([6]; H69AR cells + 2 uM doxorubicin) of the same compound?
Answer: 15.7% (inactive)

Question: What about the viability [6, 9] of the same compound?
Answer: 93.8%

Question: And the viability [6, 10]?
Answer: 109%

Question: Which results are given for `CN1CCC(=C2c3ccccc3CC(=O)c3sccc32)CC1`?
Answer: viability [1]: 96%; Her2 level [2]: 87% (inactive); viability [3]: 96% (inactive); viability [4]: 76.4% (inactive); viability [5]: 91.4% (inactive); differential viability (reversal) ([6]; H69AR cells + 2 uM doxorubicin): 11.8% (inactive); viability [6, 9]: 79.6%; viability [6, 10]: 91.4%

Question: Which viability [1] does the source give for `O=c1c2ccccc2nc(SCc2cccc(F)c2)n1Cc1ccco1` here?
Answer: 104%

Question: And the Her2 level [2]?
Answer: 97.5% (inactive)

Question: And the viability [3]?
Answer: 104% (inactive)

Question: What about the viability [4] of the same compound?
Answer: 87.6% (inactive)

Question: What about the viability [5] of the same compound?
Answer: 84.2% (inactive)

Question: And the differential viability (reversal) ([6]; H69AR cells + 2 uM doxorubicin)?
Answer: 1.36% (inactive)

Question: And the viability [6, 9]?
Answer: 82.8%

Question: What about the viability [6, 10] of the same compound?
Answer: 84.2%

Question: And the inhibition [7]?
Answer: -5.33% (inactive)

Question: And the inhibition [8]?
Answer: -0.63% (inactive)

Question: Which results are given for `Cn1c(=O)c2c(nc(CN3CCOCC3)n2CC(O)CO)n(C)c1=O` (stereo unspecified)?
Answer: viability [1]: 111%; Her2 level [2]: 107% (inactive); viability [3]: 111% (inactive); viability [4]: 104% (inactive); viability [5]: 86.2% (inactive); differential viability (reversal) ([6]; H69AR cells + 2 uM doxorubicin): -4.93% (inactive); viability [6, 9]: 91.1%; viability [6, 10]: 86.2%; inhibition [7]: -3.9% (inactive); inhibition [8]: 2.46% (inactive)

Question: For `Cc1cc(C)c(C)c(S(=O)(=O)Nc2ccc(O)cc2)c1C`, which viability [1] is on record?
Answer: 100%

Question: And the Her2 level [2]?
Answer: 87.5% (inactive)

Question: What about the viability [3] of the same compound?
Answer: 100% (inactive)

Question: And the viability [4]?
Answer: 96.6% (inactive)

Question: And the viability [5]?
Answer: 96.8% (inactive)

Question: What about the differential viability (reversal) ([6]; H69AR cells + 2 uM doxorubicin) of the same compound?
Answer: 14.1% (inactive)

Question: What about the viability [6, 9] of the same compound?
Answer: 82.7%

Question: And the viability [6, 10]?
Answer: 96.8%

Question: And the inhibition [7]?
Answer: -4.4% (inactive)

Question: What about the inhibition [8] of the same compound?
Answer: -1.61% (inactive)

Question: For `O=C(NCc1ccco1)c1cnc2n(c1=O)CCS2`, which viability [1] is on record?
Answer: 101%

Question: What about the Her2 level [2] of the same compound?
Answer: 94.5% (inactive)

Question: And the viability [3]?
Answer: 101% (inactive)

Question: And the viability [4]?
Answer: 91.3% (inactive)

Question: And the viability [5]?
Answer: 89.5% (inactive)

Question: And the differential viability (reversal) ([6]; H69AR cells + 2 uM doxorubicin)?
Answer: 0.265% (inactive)

Question: And the viability [6, 9]?
Answer: 89.2%

Question: And the viability [6, 10]?
Answer: 89.5%

Question: What about the inhibition [7] of the same compound?
Answer: 0.78% (inactive)

Question: What about the inhibition [8] of the same compound?
Answer: -1.48% (inactive)

Question: Which viability [1] does the source give for `CCC1(NC(C)=O)CC2CC1CC2NC(C)=O` (stereo unspecified) here?
Answer: 94.5%

Question: What about the Her2 level [2] of the same compound?
Answer: 100% (inactive)

Question: And the viability [3]?
Answer: 94.5% (inactive)

Question: What about the viability [4] of the same compound?
Answer: 107% (inactive)

Question: And the viability [5]?
Answer: 100% (inactive)

Question: And the differential viability (reversal) ([6]; H69AR cells + 2 uM doxorubicin)?
Answer: 11% (inactive)

Question: And the viability [6, 9]?
Answer: 89.1%

Question: What about the viability [6, 10] of the same compound?
Answer: 100%

Question: What about the inhibition [7] of the same compound?
Answer: -3.2% (inactive)

Question: And the inhibition [8]?
Answer: -5.74% (inactive)

Question: Which viability [1] does the source give for `CCOC(=O)c1ccccc1NC(=O)COC(=O)C1=COCCO1` here?
Answer: 98.5%

Question: What about the Her2 level [2] of the same compound?
Answer: 92% (inactive)

Question: What about the viability [3] of the same compound?
Answer: 98.5% (inactive)

Question: What about the viability [4] of the same compound?
Answer: 96.7% (inactive)

Question: What about the viability [5] of the same compound?
Answer: 88.7% (inactive)

Question: What about the differential viability (reversal) ([6]; H69AR cells + 2 uM doxorubicin) of the same compound?
Answer: -13.3% (inactive)

Question: And the viability [6, 9]?
Answer: 102%

Question: And the viability [6, 10]?
Answer: 88.7%

Question: And the inhibition [7]?
Answer: -5.81% (inactive)

Question: And the inhibition [8]?
Answer: 3% (inactive)

Question: For `C=CCNS(=O)(=O)c1ccc2nsnc2c1`, which viability [1] is on record?
Answer: 102%

Question: What about the Her2 level [2] of the same compound?
Answer: 109% (inactive)

Question: And the viability [3]?
Answer: 102% (inactive)

Question: And the viability [4]?
Answer: 87.8% (inactive)

Question: What about the viability [5] of the same compound?
Answer: 100% (inactive)

Question: And the differential viability (reversal) ([6]; H69AR cells + 2 uM doxorubicin)?
Answer: -1.67% (inactive)

Question: What about the viability [6, 9] of the same compound?
Answer: 102%

Question: And the viability [6, 10]?
Answer: 100%

Question: What about the inhibition [7] of the same compound?
Answer: 0.27% (inactive)

Question: What about the inhibition [8] of the same compound?
Answer: -2.1% (inactive)

Question: For `C=CCn1c(SCC(=O)NC23CC4CC(CC(C4)C2)C3)nc(O)cc1=O`, which viability [1] is on record?
Answer: 138%

Question: What about the Her2 level [2] of the same compound?
Answer: 108% (inactive)

Question: What about the viability [3] of the same compound?
Answer: 138% (inactive)

Question: And the viability [4]?
Answer: 91.4% (inactive)

Question: And the viability [5]?
Answer: 92.9% (inactive)

Question: What about the differential viability (reversal) ([6]; H69AR cells + 2 uM doxorubicin) of the same compound?
Answer: 0.68% (inactive)

Question: And the viability [6, 9]?
Answer: 92.2%

Question: What about the viability [6, 10] of the same compound?
Answer: 92.9%

Question: And the inhibition [7]?
Answer: -1.18% (inactive)

Question: And the inhibition [8]?
Answer: -0.48% (inactive)

Question: For `C=CCSC1=C(C#N)C(c2ccccc2OCC)CC(=O)N1` (stereo unspecified), which viability [1] is on record?
Answer: 94%

Question: What about the Her2 level [2] of the same compound?
Answer: 81% (inactive)

Question: And the viability [3]?
Answer: 94% (inactive)

Question: And the viability [4]?
Answer: 88.3% (inactive)

Question: And the viability [5]?
Answer: 95.3% (inactive)

Question: And the differential viability (reversal) ([6]; H69AR cells + 2 uM doxorubicin)?
Answer: 3.58% (inactive)

Question: What about the viability [6, 9] of the same compound?
Answer: 91.8%

Question: And the viability [6, 10]?
Answer: 95.3%

Question: What about the inhibition [7] of the same compound?
Answer: -5.39% (inactive)

Question: What about the inhibition [8] of the same compound?
Answer: 0.5% (inactive)

Question: What does the source list for `CC(=O)N(C)C1(c2nnnn2CCOC(=O)Nc2cccc3ccccc23)CCCC1`?
Answer: viability [1]: 119%; Her2 level [2]: 85.5% (inactive); viability [3]: 119% (inactive); viability [4]: 83.9% (inactive); viability [5]: 87.3% (inactive); differential viability (reversal) ([6]; H69AR cells + 2 uM doxorubicin): 3.21% (inactive); viability [6, 9]: 84.1%; viability [6, 10]: 87.3%; inhibition [7]: -4.13% (inactive); inhibition [8]: 5.08% (inactive)

Question: Which results are given for `CC(=O)Nc1ccc(S(=O)(=O)n2nc(C)cc2C)cc1`?
Answer: viability [1]: 105%; Her2 level [2]: 106% (inactive); viability [3]: 105% (inactive); viability [4]: 111% (inactive); viability [5]: 105% (inactive); differential viability (reversal) ([6]; H69AR cells + 2 uM doxorubicin): 5.88% (inactive); viability [6, 9]: 98.9%; viability [6, 10]: 105%; inhibition [7]: -6.45% (inactive); inhibition [8]: 10.3% (inactive)

Question: Which viability [1] does the source give for `CCCn1c(O)c(CN2CCCC(C)C2)c(C)c(C#N)c1=O` (stereo unspecified) here?
Answer: 102%

Question: And the Her2 level [2]?
Answer: 87.5% (inactive)

Question: What about the viability [3] of the same compound?
Answer: 102% (inactive)

Question: And the viability [4]?
Answer: 86.8% (inactive)

Question: What about the viability [5] of the same compound?
Answer: 107% (inactive)

Question: And the differential viability (reversal) ([6]; H69AR cells + 2 uM doxorubicin)?
Answer: 15.3% (inactive)

Question: What about the viability [6, 9] of the same compound?
Answer: 92.2%

Question: And the viability [6, 10]?
Answer: 107%

Question: And the inhibition [7]?
Answer: -5.87% (inactive)

Question: What about the inhibition [8] of the same compound?
Answer: 5.32% (inactive)
